Screening results: PubChem, several laboratories
sPLA2-III inh – human group III sPLA2 inhibitors, primary screen, biochemical, QFRET, BODIPY PC-A2 liposome substrate | Group 3 secretory phospholipase A2 (Homo sapiens), Q9NZ20 | QFRET BODIPY PC-A2 liposome hydrolysis, fluorescence | inhibition, % at 12.2 µM | 370,000 tested, 0.56% active;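 active = inhibition above mean plus 3 SD of compounds lying within the high and low control bounds, cut at about 19% in these data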
Target sequence (Q9NZ20 whole entry, looked up): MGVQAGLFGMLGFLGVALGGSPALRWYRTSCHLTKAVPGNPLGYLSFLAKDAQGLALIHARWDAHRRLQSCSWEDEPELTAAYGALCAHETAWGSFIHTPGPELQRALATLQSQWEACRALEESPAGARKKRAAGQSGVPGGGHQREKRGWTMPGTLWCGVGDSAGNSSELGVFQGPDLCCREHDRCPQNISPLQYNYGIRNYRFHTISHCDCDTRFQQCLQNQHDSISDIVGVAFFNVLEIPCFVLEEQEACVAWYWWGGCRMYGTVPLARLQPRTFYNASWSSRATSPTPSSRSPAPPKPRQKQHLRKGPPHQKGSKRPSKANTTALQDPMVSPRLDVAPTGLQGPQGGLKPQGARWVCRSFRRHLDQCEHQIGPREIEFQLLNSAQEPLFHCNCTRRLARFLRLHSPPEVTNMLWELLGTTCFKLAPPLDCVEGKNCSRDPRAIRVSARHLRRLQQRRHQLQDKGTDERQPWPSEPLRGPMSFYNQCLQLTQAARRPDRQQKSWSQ
ARNT-TACC3 inh – disruptors of ARNT/TACC3 protein interaction, primary screen, biochemical, AlphaScreen, single concentration; Transforming acidic coiled-coil-containing protein 3 (Homo sapiens), Q9Y6A5; AlphaScreen His-ARNT PAS-B/GST-TACC3 binding, luminescence; TACC3 fragment carries E629A point mutation; inhibition, % at 9.99 µM; 390,000 tested, 0.66% active;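 active = mean inhibition of replicates at least 50% and at least half of replicates each reaching 50%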
SR-BI DiI inh – inhibitors of SR-BI mediated HDL lipid uptake, primary screen, ldlA[mSR-BI] cells, fluorescence, single point. Scavenger receptor class B member 1 (Mus musculus), Q61009. ldlA[mSR-BI] CHO cells, DiI-HDL uptake fluorescence, 3 h. inhibition, % at 12.5 µM. 320,000 tested, 0.96% active. AID 488896, 2010;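 active = mean replicate inhibition of at least 70% and a set share of replicates each scoring 70 or more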
SR-BI uptake up – activators of SR-BI mediated DiI-HDL uptake, primary screen, ldlA[mSR-BI] CHO cells, DiI fluorescence; 3 h; 100 = double the neutral-control signal; activation, % at 12.5 µM; 320,000 tested, 0.096% active;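 active = mean replicate activation of at least 60% and every replicate at or above 60%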
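Material: SR-BI-overexpressing, LDLR-lacking CHO cells; schedule: compound exposure 3 h, 37 °C; reagent: DiI-labelled HDL at 10 µg/mL final; technique: bottom-read fluorescence, 550/595 nm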
Xi reactivation – activators of inactive X chromosome reactivation, primary screen, imaging, XiGFP fibroblasts, GFP high-content imaging, set 2. XiGFP mouse fibroblasts, % GFP-positive cells imaging, 3 d; cells co-treated with 5-aza-dC sensitizer; scaled so ellipticine positive control = 100%. activation, % at 7.58 µM. 360,000 tested, 0.055% active. AID 743238, 2013;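 active = mean normalized replicate activation at least 10% and every replicate at or above 10%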
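System: 68-5-11 XiGFP fibroblast line | Buffer or medium: DMEM containing 5-aza-dC | Compound: Single point | Times: Compounds 3 days, fix/stain 15 min at room temperature | Benchmarks: Positive control ellipticine, 6 µM final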
NSD2 HMT inh – NSD2 histone methyltransferase inhibitors, primary screen, biochemical, AlphaScreen, single concentration, set 2; Histone-lysine N-methyltransferase NSD2 (Homo sapiens), O96028; NSD2 peptide methylation, 120 min; inhibition, % at 12.5 µM; 310,000 tested, 0.54% active; AID 743445, 2014; in the data active = inhibition above about 50%
Alpha artifact – AlphaScreen signal interference with preloaded methylated product, dose response, artefact control for NSD2 inhibitor project, biochemical, cherry-picked samples; shares compounds with NSD2 HMT inh; AlphaScreen artifact counterscreen, preloaded methylated H4 peptide; AC35, µM (highest dose often 10 µM); 1,500 tested, 9.4% active; AID 1053174, 2014; call rule not given here
Each line names hits and unclear results; the compound was inactive in the other large screens (follow-up assays come after a bar, where shown); ! = not active in a repeat. An excerpt weighted towards active compounds, which were near 2% of everything screened.

COc1ccccc1NC1C=CS(=O)(=O)C1 (configuration not stated)	NSD2 HMT inh 97 (no result: Xi reactivation) | Alpha artifact inactive
O=C(O)Cc1c(C(=O)O)nnn1-c1cccc(C(F)(F)F)c1	none
COc1ccc(NC(=O)CN(C)S(=O)(=O)c2ccc(C)cc2)c([N+](=O)[O-])c1	NSD2 HMT inh 67 (no result: ARNT-TACC3 inh) | Alpha artifact inactive
Cc1ccc(S(=O)(=O)N2CCC(NC(=O)c3cccnc3)CC2)cc1Cl	NSD2 HMT inh 63 (no result: SR-BI DiI inh, SR-BI uptake up) | Alpha artifact inactive
C/C(C=Nn1c(-c2ccc(F)cc2)n[nH]c1=S)=C/c1ccco1	NSD2 HMT inh 61 (no result: ARNT-TACC3 inh, SR-BI DiI inh, SR-BI uptake up, Xi reactivation) | Alpha artifact inactive
CC(NC(=O)COC(=O)c1ccc([N+](=O)[O-])s1)c1ccccc1 (configuration not stated)	NSD2 HMT inh 66 | Alpha artifact inactive
OC[C@@H]1CN(Cc2ccncc2)C[C@H](n2cnc3c(NCc4ccco4)ncnc32)O1	none (no result: ARNT-TACC3 inh, SR-BI DiI inh, SR-BI uptake up)
O=C(CSc1ccc(Cl)cc1)Nc1cc(-c2nc3ncccc3o2)ccc1Cl	NSD2 HMT inh 51 (no result: ARNT-TACC3 inh, SR-BI DiI inh, SR-BI uptake up) | Alpha artifact inactive
COc1ccccc1N(CC(=O)NCC1CCCO1)C(=O)CNS(=O)(=O)c1ccc(C)cc1 (configuration not stated)	NSD2 HMT inh 69 (no result: Xi reactivation) | Alpha artifact inactive
COc1ccccc1OCCOc1ccc(/C=C2\C(=N)N3N=C(S(C)(=O)=O)SC3=NC2=O)cc1	Xi reactivation inconclusive, NSD2 HMT inh 71 | Alpha artifact inactive
CN(CCOc1ccc(Cl)cc1)C(=O)C1=CC=CN2CCS(=O)(=O)N=C12	none
Cc1ccc(S(=O)(=O)N2C[C@@]3(O)Cn4c(=O)ccc(=O)n4C[C@@]3(OC(=O)NCc3ccccc3F)C2)cc1	none (no result: ARNT-TACC3 inh, SR-BI DiI inh, SR-BI uptake up)
COc1cc(C(=O)NC2CCCc3ccccc32)cc(OC)c1OC (configuration not stated)	NSD2 HMT inh 102 | Alpha artifact inactive
CC(C)CC(=O)N1CCC(O)(CS(=O)(=O)Cc2ccccc2Cl)CC1	NSD2 HMT inh 102.7 (no result: Xi reactivation) | Alpha artifact inactive
Cc1cc2ccccn2c1C(=S)NC(=O)c1ccccc1	NSD2 HMT inh 55 | Alpha artifact 10µM
O=C(CNC(=O)c1ccc(S(=O)(=O)N2CCCC2)cc1)N/N=C/c1ccccc1	none
CS(=O)(=O)c1ccc2c(c1)sc1nc(=O)c(/C=C3/C=CC(=O)C(O)=C3)c(N)n12	NSD2 HMT inh 119 (no result: SR-BI DiI inh, SR-BI uptake up) | Alpha artifact 7.1µM
CCOc1ccc(CCN2C(=S)N([C@@H](Cc3ccc(O)cc3)CN3CCC[C@@H]3CN3C(=S)NC[C@@H]3Cc3ccccc3)C[C@@H]2Cc2ccc(O)cc2)cc1	none (no result: ARNT-TACC3 inh, SR-BI DiI inh, SR-BI uptake up, NSD2 HMT inh)
Cc1cc(Cl)cc(Br)c1OCCCN1C(=O)NC(C)(C)C1=O	NSD2 HMT inh 73 (no result: Xi reactivation) | Alpha artifact inactive
O=c1[nH][nH]c2cc([N+](=O)[O-])ccc12	none
Cc1ccc(S(=O)(=O)N2CCCCC2CCNC(=O)C(=O)Nc2ccccc2F)cc1 (configuration not stated)	NSD2 HMT inh 95 | Alpha artifact inactive
Nc1c2c(=O)[nH]c(O)cc2nn1-c1ccccc1	NSD2 HMT inh 100 | Alpha artifact inactive
O=C(CN1CCC(C(=O)c2ccc3c(c2)OCCO3)CC1)Nc1ccccc1C(F)(F)F	none (no result: SR-BI DiI inh, SR-BI uptake up)
CCn1c(SC(=O)NC2CCCCC2)nnc1-c1cccs1	NSD2 HMT inh 59 (no result: Xi reactivation) | Alpha artifact inactive
CO/N=C/NC(=O)c1c(OC)ccnc1Oc1ccccc1	none (no result: Xi reactivation)
O=c1c2ccccc2nnn1CSc1nc2ccccc2c(=O)n1CCCO	NSD2 HMT inh 52 | Alpha artifact inactive
CC1(C)CN(c2cccc(C#N)c2)C1=O	NSD2 HMT inh 55.9 | Alpha artifact inactive
COc1ccc(C(C)(O)c2nc(-c3ccc(Cl)cc3)cs2)cc1 (configuration not stated)	none (no result: ARNT-TACC3 inh, SR-BI DiI inh, SR-BI uptake up)
O=C(/C=C/c1ccco1)N(c1ccccn1)c1ccccn1	NSD2 HMT inh 77 | Alpha artifact inactive
CC(=O)Nc1ccc(S(=O)(=O)NC2=C(N3CCN(c4ccc(F)cc4)CC3)C(=O)c3ccccc3C2=O)cc1	none
COc1cn(-c2ccccc2)nc1C(=O)NCc1ccccc1	NSD2 HMT inh 79 (no result: ARNT-TACC3 inh) | Alpha artifact inactive
COc1cc(NC(=S)NCCCN2CCOCC2)cc(OC)c1OC	none
Cc1cc(F)c(F)c(C(=O)N2C(C)CCCC2C)c1Cl (configuration not stated)	NSD2 HMT inh 58 | Alpha artifact inactive
COC1=C(c2ccccc2)C(=O)c2ccccc2C1=O	NSD2 HMT inh 81 (no result: ARNT-TACC3 inh) | Alpha artifact inactive
Cc1ccccc1NC(=O)NCCc1nc2ccccc2[nH]1	none (no result: Xi reactivation)
CNCCCOc1ccc2c(c1)CCC2	NSD2 HMT inh 61 | Alpha artifact inactive
O=C1C(Cl)=C(N2CCCCC2)C(=O)C(Cl)=C1c1cnc(N2CCCCC2)s1	none (no result: sPLA2-III inh, Xi reactivation, NSD2 HMT inh)
CC1CN(C(=O)COC(=O)/C=C/c2ccccc2)CC(C)O1 (configuration not stated)	NSD2 HMT inh 61 (no result: ARNT-TACC3 inh, SR-BI DiI inh, SR-BI uptake up) | Alpha artifact inactive
C[C@@H]1CN([C@H](C)CO)C(=O)c2cc(NC(=O)NC3CCCCC3)ccc2O[C@@H](C)CCCCO[C@H]1CN(C)C	none (no result: sPLA2-III inh, ARNT-TACC3 inh, SR-BI DiI inh, SR-BI uptake up, NSD2 HMT inh)
Cc1c([N+](=O)[O-])cc(N2C(=O)C=CC2=O)cc1[N+](=O)[O-]	NSD2 HMT inh 55 (no result: sPLA2-III inh, Xi reactivation) | Alpha artifact inactive
Cc1ccc2[nH]c(CCN(C)C)c(CN3CCOCC3)c2c1	none
O=C(O)c1ccccc1NS(=O)(=O)c1ccc2ccccc2c1	NSD2 HMT inh 52.1 | Alpha artifact inactive
O=C(NC1CCCCC1)c1ccc(S(=O)(=O)NCc2ccco2)cc1	NSD2 HMT inh 55 (no result: Xi reactivation) | Alpha artifact inactive
COc1ccc(N2CCN(C(=O)[C@H](C)NC(=O)c3ccccc3Cl)CC2)cc1	none (no result: SR-BI DiI inh, SR-BI uptake up)
Cc1[nH]c2ccccc2c1Cc1n[nH]c(=S)o1	none (no result: NSD2 HMT inh)
Cc1cc(C)c(NC(=O)COC(=O)c2cc([N+](=O)[O-])ccc2N2CCOCC2)c(C)c1	none
N=C1/C(=C\c2ccc(Br)o2)C(=O)N=C2SC(CC(=O)N3CCOCC3)=NN12	NSD2 HMT inh 93.7 | Alpha artifact inactive
CCOc1ccc(N)cc1OC	NSD2 HMT inh 56 | Alpha artifact inactive
